Data as given in ChEMBL document CHEMBL5338787, “Discovery of Novel Bruton's Tyrosine Kinase PROTACs with Enhanced Selectivity and Cellular Efficacy” (J Med Chem, 2023).
Active and inactive are the calls of the source. The calls are words filed in the database; no cut-off is given here.

Legend:
Assay type in all cases: cell-based
[1] = molecular target: Tyrosine-protein kinase CSK (Homo sapiens) (UniProt P41240); assay: Degradation of CSK in human TMD8 cells by measuring protein level at 111 nM for 6 hrs using label free proteomic analysis
Chain of Tyrosine-protein kinase CSK (Homo sapiens) (P41240 2-450 limits assumed): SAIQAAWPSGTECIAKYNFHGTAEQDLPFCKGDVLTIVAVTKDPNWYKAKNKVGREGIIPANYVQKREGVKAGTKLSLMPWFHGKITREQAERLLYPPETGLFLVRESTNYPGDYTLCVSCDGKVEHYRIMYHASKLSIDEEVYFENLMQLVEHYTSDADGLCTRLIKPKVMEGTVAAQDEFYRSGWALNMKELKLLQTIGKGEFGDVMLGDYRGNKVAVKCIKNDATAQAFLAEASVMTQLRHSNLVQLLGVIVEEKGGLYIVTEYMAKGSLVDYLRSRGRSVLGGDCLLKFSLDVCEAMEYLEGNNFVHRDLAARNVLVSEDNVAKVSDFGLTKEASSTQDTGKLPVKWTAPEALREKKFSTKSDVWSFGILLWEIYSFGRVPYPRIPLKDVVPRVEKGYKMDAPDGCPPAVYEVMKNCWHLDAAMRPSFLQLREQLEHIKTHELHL
Summary of the method: (§1)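 TMD8 cells (2 × 10^6) given 111 nM or DMSO for 6 h in duplicate. Lysed in 5% SDS/50 mM TEAB pH 8.5. 200 μg protein reduced (10 mM DTT, 55 °C, 30 min), alkylated (50 mM iodoacetamide), S-Trap processed, then LC-MS/MS. Label-free matched-peptide quantitation against DMSO, human UniProt; Benjamini–Hochberg-corrected p-values.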

[2] = molecular target: Tyrosine-protein kinase BTK (Homo sapiens, UniProt Q06187); assay: Degradation of BTK in human TMD8 cells by measuring protein level at 111 nM for 6 hrs using label free proteomic analysis; summary of the method: as §1
Chain of Tyrosine-protein kinase BTK (Q06187 whole entry): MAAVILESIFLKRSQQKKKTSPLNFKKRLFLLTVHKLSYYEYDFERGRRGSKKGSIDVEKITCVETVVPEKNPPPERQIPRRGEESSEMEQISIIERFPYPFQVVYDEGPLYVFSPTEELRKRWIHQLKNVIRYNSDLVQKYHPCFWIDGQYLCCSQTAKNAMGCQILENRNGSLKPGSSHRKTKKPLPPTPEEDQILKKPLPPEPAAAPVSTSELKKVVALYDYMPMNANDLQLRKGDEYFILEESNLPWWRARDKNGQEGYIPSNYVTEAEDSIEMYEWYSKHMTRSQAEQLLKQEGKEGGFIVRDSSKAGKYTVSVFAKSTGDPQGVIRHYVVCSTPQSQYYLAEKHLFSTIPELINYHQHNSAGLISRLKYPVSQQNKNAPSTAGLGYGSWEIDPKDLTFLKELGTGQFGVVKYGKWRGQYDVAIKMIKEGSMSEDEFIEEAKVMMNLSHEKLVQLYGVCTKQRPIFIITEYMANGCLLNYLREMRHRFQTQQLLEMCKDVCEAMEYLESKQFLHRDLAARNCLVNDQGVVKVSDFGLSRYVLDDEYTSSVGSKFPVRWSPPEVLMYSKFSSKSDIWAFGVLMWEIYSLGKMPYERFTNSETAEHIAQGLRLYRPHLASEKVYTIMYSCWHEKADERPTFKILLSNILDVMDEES

[3] = molecular target: Protein cereblon/Tyrosine-protein kinase BTK (Homo sapiens, UniProt Q06187+Q96SW2); assay: PROTAC activity at BTK/CRBN protein protein interaction in human JeKo-1 cell assessed as degradation of BTK incubated for 17 hrs measured by Western blot analysis
Chain of Protein cereblon/Tyrosine-protein kinase BTK (Q06187 whole entry): as above
Chain of Protein cereblon/Tyrosine-protein kinase BTK (Q96SW2 whole entry): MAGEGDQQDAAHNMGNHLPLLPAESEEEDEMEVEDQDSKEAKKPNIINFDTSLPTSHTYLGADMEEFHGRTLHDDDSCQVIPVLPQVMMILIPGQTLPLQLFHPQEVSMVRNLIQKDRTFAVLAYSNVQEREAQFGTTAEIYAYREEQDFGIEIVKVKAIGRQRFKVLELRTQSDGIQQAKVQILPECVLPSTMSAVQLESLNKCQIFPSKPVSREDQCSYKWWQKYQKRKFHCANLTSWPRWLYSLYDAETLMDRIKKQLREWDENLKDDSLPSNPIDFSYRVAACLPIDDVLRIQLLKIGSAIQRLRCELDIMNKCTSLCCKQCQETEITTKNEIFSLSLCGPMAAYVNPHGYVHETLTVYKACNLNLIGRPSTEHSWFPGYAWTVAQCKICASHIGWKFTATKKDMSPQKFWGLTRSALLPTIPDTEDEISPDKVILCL
Summary of the method: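 Ramos or JeKo-1 cells (2 × 10^6 per well) were exposed for 17 h to 3000–0.15 nM PROTAC in 3-fold steps. Cells were lysed and analysed by western blot, with BTK normalised to β-actin. DC50 and Dmax come from the dose-response; DC50 is the mean ± SD of two independent experiments.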

[4] = molecular target: Non-receptor tyrosine-protein kinase TYK2 (Homo sapiens) (UniProt P29597); assay: Degradation of TYK2 in human TMD8 cells by measuring protein level at 111 nM for 6 hrs using label free proteomic analysis; summary of the method: as §1
Chain of Non-receptor tyrosine-protein kinase TYK2 (Homo sapiens) (P29597 whole entry): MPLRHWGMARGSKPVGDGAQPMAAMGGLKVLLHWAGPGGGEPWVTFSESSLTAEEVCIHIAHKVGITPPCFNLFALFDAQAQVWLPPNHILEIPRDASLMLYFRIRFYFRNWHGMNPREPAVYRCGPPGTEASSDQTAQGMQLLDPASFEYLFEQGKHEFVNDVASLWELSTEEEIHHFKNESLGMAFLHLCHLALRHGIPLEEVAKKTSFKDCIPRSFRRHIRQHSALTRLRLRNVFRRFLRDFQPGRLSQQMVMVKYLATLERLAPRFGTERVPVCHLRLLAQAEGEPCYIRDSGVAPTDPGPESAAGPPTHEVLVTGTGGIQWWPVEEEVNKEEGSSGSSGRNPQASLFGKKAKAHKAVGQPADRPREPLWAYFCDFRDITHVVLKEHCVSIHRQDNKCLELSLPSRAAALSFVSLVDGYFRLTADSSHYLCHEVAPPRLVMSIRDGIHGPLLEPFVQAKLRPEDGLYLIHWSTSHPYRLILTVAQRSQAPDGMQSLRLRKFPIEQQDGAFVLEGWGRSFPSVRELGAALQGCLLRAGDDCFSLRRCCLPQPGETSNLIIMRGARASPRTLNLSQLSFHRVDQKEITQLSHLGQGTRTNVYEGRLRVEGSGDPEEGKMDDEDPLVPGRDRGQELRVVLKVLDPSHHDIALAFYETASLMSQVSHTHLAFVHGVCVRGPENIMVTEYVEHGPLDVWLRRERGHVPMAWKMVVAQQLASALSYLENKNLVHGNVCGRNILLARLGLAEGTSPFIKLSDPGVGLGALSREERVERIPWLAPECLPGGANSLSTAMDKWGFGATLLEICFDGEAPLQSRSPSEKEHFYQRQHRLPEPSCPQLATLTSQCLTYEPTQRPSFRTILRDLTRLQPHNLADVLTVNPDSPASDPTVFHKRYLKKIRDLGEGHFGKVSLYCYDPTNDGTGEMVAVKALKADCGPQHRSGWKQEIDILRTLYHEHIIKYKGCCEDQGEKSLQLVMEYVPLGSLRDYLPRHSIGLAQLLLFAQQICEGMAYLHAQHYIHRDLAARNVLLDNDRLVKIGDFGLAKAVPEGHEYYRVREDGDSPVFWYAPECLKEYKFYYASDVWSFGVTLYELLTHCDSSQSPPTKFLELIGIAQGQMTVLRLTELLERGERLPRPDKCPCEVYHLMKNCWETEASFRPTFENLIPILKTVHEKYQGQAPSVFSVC

[5] = molecular target: T1, Zinc finger protein 280D (Homo sapiens) (UniProt Q6N043); assay: Degradation of […] in human TMD8 cells by measuring protein level at 111 nM for 6 hrs using label free proteomic analysis; summary of the method: as §1
T1 sequence (whole entry): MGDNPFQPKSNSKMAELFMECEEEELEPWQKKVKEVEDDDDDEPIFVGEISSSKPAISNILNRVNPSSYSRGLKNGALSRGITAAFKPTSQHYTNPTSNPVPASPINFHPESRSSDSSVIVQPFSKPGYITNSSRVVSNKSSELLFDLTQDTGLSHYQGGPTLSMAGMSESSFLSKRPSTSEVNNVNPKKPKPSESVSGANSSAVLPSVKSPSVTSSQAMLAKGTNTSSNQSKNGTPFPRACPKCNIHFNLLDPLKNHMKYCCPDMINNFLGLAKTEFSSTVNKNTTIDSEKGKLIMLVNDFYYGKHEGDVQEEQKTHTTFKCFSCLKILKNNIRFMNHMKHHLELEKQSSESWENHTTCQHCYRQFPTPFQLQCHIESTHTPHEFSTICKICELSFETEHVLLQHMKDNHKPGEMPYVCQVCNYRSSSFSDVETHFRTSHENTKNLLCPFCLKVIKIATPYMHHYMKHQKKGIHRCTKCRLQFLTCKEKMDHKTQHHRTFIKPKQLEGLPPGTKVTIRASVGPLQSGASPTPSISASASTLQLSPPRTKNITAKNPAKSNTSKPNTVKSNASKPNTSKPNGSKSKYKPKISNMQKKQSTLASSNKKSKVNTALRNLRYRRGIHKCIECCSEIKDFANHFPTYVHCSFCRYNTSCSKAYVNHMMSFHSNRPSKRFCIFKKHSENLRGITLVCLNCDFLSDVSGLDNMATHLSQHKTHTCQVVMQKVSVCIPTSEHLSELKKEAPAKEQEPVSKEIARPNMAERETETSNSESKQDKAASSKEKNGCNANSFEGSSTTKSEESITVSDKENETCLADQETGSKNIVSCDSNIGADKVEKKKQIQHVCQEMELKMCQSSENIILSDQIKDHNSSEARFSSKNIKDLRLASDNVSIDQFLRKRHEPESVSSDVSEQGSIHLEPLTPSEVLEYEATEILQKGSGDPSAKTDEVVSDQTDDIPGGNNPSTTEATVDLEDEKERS

Row | Activity [1] | Activity [2] | DC50 [3] [nM] | Activity [4] | Activity [5] | Structure (SMILES)
1 | inactive | Active | 3.1 | inactive | Active | C[C@H]1CN(C(=O)COc2cccc3c2C(=O)N(C2CCC(=O)NC2=O)C3=O)CCN1c1ccc(Nc2cc(-c3ccnc(N4CCn5c(cc6c5CC(C)(C)C6)C4=O)c3CO)cn(C)c2=O)nc1 (stereo not given in full)
2 | inactive | Active | 0.6 | inactive | Active | C[C@H]1CN(C(=O)CNc2cccc3c2C(=O)N(C2CCC(=O)NC2=O)C3=O)CCN1c1ccc(Nc2cc(-c3ccnc(N4CCn5c(cc6c5CC(C)(C)C6)C4=O)c3CO)cn(C)c2=O)nc1 (stereo not given in full)
